From ChEMBL document CHEMBL4196105, “Discovery of β-Arrestin Biased Ligands of 5-HT7R” (J Med Chem, 2018)
Calls of active or inactive are those of the source. No cut-off for these calls is given here.

Tests used:
[1] = target: T1, 5-hydroxytryptamine receptor 7 (Homo sapiens, UniProt P34969); assay: Inverse agonist activity at human 5-HT7 receptor expressed in HEK293 cells assessed as decrease in Gs protein-mediated cAMP accumulation by luminescence-based assay; type: functional, cell-based
How it was run: (§1)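 HEK293 cells transiently transfected by calcium phosphate with human 5-HT7R and GloSensor-22F cAMP biosensor. After 5-6 h recovery, loaded with GloSensor reagent in HBSS/20 mM HEPES, pH 7.4. Test compounds at 0.01 nM-100 μM final; antagonist mode uses 5-HT stimulation. Luminescence read. Data normalised to 5-HT or SB269970 (100%) and vehicle (0%). Three experiments, at least triplicate.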

[2] = species: Homo sapiens; assay: Selectivity index, ratio of Ki for human 5-HT1E receptor to Ki for human 5-HT7 receptor
How it was run: (§2)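 Selectivity index taken as Ki at the other 5-HT receptor subtype divided by Ki at 5-HT7R, each from [3H]LSD membrane binding run by the NIMH PDSP. Ki values are means of at least three experiments in triplicate.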

[3] = target: 5-hydroxytryptamine receptor 2A (Homo sapiens, UniProt P28223); assay: Displacement of [3H]LSD from human 5-HT2A receptor expressed in HEK cell membranes after 1.5 hrs by microbeta scintillation counting method
How it was run: (§3)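 Radioligand binding performed by the NIMH Psychoactive Drug Screening Program. Crude membranes from cells expressing recombinant receptor, with [3H]LSD, in 50 mM Tris-HCl, 10 mM MgCl2, 1 mM EDTA, pH 7.4. Eleven test concentrations. Incubated 1.5 h at room temperature, protected from light. Filtered onto PEI-soaked GF/B filters, then scintillation counting. IC50 converted to Ki; at least three experiments in triplicate.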

[4] = target: T2, 5-hydroxytryptamine receptor 3A (Homo sapiens, UniProt P46098); assay: Displacement of [3H]LSD from human 5-HT3 receptor expressed in HEK cell membranes after 1.5 hrs by microbeta scintillation counting method; how it was run: as §3
T2 sequence (P46098 whole entry): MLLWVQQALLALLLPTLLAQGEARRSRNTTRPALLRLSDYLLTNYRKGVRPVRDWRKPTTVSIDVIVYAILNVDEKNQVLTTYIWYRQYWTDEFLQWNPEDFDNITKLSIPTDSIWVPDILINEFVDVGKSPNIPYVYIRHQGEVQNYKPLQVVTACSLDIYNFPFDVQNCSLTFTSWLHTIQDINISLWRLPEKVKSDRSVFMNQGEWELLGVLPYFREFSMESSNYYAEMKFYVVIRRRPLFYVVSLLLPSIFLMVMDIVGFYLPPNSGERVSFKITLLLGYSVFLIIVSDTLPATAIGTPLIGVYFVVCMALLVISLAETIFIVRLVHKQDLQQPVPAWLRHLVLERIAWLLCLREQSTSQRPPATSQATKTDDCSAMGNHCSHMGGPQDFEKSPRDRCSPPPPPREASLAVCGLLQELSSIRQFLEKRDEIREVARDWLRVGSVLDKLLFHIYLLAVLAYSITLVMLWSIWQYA

[5] = target: T1, 5-hydroxytryptamine receptor 7; assay: Agonist activity at tTA containing TCS cleavage site-fused 5-HT7 receptor (unknown origin) expressed in tTA-dependent luciferase reporter/TEV-fused beta-arrestin2 expressing HTLA cells assessed as induction of beta-arrestin2 recruitment after 22 hrs by Tango assay relative to 5-HT; type: functional, cell-based
How it was run: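 HTLA cells (HEK293 stably expressing tTA-dependent luciferase reporter and β-arrestin2-TEV) transiently transfected with 5-HT7R-TCS-tTA. Plated in 1% dialysed FBS medium for 6 h, then given test compounds at 0.01 nM-100 μM final, about 22 h. Antagonist mode adds 1 μM 5-HT. BrightGlo luminescence read. Normalised to 5-HT (100%) and vehicle (0%). Three experiments, at least triplicate.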

[6] = target: 5-hydroxytryptamine receptor 5A (Homo sapiens, UniProt P47898); assay: Displacement of [3H]LSD from human 5-HT5A receptor expressed in HEK cell membranes after 1.5 hrs by microbeta scintillation counting method; how it was run: as §3
[7] = species: Homo sapiens; assay: Selectivity index, ratio of Ki for human 5-HT2A receptor to Ki for human 5-HT7 receptor; how it was run: as §2
[8] = species: Homo sapiens; assay: Selectivity index, ratio of Ki for human 5-HT6 receptor to Ki for human 5-HT7 receptor; how it was run: as §2
[9] = species: Homo sapiens; assay: Selectivity index, ratio of Ki for human 5-HT2C receptor to Ki for human 5-HT7 receptor; how it was run: as §2
[10] = target: 5-hydroxytryptamine receptor 2B (Homo sapiens, UniProt P41595); assay: Displacement of [3H]LSD from human 5-HT2B receptor expressed in HEK cell membranes after 1.5 hrs by microbeta scintillation counting method
[11] = target: T3, 5-hydroxytryptamine receptor 2C (Homo sapiens, UniProt P28335); assay: Displacement of [3H]LSD from human 5-HT2C receptor expressed in HEK cell membranes after 1.5 hrs by microbeta scintillation counting method; how it was run: as §3
T3 sequence (P28335 whole entry): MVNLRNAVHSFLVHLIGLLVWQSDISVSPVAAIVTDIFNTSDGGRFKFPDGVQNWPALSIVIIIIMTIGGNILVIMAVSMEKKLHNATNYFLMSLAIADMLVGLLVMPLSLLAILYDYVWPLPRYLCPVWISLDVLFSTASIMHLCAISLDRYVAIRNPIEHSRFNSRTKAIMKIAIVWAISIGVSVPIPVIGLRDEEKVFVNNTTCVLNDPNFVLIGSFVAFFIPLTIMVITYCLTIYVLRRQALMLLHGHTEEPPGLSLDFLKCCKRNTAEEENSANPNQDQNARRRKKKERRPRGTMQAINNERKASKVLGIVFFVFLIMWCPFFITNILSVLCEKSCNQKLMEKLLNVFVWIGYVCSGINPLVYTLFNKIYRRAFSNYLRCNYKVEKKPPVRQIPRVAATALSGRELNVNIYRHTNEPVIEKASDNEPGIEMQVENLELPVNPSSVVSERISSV

[12] = target: T1, 5-hydroxytryptamine receptor 7
[13] = target: T1, 5-hydroxytryptamine receptor 7; assay: Antagonist activity at tTA containing TCS cleavage site-fused 5-HT7 receptor (unknown origin) expressed in tTA-dependent luciferase reporter/TEV-fused beta-arrestin2 expressing HTLA cells assessed as inhibition of 5-HT-induced beta-arrestin2 recruitment after 22 hrs by Tango assay; type: functional, cell-based
[14] = target: 5-hydroxytryptamine receptor 6 (Homo sapiens, UniProt P50406); assay: Displacement of [3H]LSD from human 5-HT6 receptor expressed in HEK cell membranes after 1.5 hrs by microbeta scintillation counting method; how it was run: as §3
[15] = species: Homo sapiens; assay: Selectivity index, ratio of Ki for human 5-HT1D receptor to Ki for human 5-HT7 receptor; how it was run: as §2
[16] = target: T1, 5-hydroxytryptamine receptor 7; assay: Antagonist activity at human 5-HT7 receptor expressed in HEK293 cells assessed as inhibition of Gs protein-mediated cAMP accumulation by luminescence-based assay relative to SB269970; type: functional, cell-based; how it was run: as §1

5-hydroxytryptamine receptor 2B, sequence (P41595 whole entry): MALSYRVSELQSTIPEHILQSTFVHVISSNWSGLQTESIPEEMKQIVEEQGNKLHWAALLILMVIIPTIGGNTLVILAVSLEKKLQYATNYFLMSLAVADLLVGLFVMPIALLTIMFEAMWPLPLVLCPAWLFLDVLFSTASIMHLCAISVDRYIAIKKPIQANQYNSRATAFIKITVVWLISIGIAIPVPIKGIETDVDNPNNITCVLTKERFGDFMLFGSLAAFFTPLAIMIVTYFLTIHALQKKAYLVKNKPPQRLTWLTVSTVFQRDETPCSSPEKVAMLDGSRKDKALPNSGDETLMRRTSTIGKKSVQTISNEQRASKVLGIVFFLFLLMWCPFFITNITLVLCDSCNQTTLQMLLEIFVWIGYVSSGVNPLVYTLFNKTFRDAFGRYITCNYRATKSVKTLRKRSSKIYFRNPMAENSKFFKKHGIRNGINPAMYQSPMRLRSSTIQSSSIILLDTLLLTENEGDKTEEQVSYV
5-hydroxytryptamine receptor 2A, sequence (P28223 whole entry): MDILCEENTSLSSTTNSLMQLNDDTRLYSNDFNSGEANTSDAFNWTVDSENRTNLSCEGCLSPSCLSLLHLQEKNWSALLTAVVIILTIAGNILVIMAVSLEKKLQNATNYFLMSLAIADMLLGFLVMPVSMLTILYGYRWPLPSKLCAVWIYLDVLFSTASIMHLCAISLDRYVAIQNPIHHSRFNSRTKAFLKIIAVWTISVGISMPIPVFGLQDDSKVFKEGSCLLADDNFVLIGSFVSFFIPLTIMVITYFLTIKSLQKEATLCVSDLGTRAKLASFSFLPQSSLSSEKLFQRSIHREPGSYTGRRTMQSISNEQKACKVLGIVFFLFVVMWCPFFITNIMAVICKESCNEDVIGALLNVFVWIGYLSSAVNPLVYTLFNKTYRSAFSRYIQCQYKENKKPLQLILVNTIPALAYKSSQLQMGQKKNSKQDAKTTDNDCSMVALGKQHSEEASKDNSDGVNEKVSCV
5-hydroxytryptamine receptor 5A, sequence (P47898 whole entry): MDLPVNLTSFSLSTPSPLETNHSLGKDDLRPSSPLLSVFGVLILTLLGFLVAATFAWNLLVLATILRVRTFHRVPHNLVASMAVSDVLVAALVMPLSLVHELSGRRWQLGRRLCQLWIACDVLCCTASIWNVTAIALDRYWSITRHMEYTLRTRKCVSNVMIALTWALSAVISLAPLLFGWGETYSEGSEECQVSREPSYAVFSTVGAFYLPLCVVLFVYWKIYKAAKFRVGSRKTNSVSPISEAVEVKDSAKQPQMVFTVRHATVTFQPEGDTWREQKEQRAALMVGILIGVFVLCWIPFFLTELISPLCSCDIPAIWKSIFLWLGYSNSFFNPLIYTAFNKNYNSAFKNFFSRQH
T1 sequence (P34969 whole entry): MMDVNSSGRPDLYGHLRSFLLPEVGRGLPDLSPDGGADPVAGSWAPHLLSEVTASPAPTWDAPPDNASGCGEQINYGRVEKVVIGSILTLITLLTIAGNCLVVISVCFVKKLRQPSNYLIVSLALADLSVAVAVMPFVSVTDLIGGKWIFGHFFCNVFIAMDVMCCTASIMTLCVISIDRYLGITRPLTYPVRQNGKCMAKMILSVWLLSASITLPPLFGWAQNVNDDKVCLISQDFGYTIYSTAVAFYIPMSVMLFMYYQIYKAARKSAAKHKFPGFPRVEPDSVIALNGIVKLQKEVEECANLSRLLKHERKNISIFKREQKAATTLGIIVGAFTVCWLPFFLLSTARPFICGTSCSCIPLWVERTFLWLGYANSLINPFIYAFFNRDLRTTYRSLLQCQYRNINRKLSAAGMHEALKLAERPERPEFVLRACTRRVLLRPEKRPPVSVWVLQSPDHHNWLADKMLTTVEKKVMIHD
5-hydroxytryptamine receptor 6, sequence (P50406 whole entry): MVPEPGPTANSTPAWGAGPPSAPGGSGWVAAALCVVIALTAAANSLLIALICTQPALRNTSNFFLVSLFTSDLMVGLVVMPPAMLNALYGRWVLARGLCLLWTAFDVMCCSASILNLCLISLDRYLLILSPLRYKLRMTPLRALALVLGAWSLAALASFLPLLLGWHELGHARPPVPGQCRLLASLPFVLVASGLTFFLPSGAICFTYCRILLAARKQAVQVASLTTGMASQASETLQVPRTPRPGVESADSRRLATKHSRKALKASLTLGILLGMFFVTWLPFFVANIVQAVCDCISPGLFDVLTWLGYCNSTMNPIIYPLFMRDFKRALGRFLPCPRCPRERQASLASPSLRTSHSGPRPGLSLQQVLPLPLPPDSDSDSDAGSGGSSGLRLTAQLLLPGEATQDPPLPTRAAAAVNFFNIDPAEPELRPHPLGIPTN

Activity [1] | Ratio Ki [2] | Ki [3] [nM] | Ki [4] [nM] | Emax [5] [%] | Ki [6] [nM] | Ratio Ki [7] | Ratio Ki [8] | Ratio Ki [9] | Ki [10] [nM] | Ki [11] [nM] | IC50 [12] [nM] | inhibition [13] | Ki [14] [nM] | Ratio Ki [15] | Imax [16] [%] | SMILES
Active | 112 | 138 | 420 | 40.3 | 1140 | 8.6 | 30.8 | 1.3 | 150 | 20 | 844 | inactive | 492 | 9.2 | 95.8 | Cc1ccc(-c2noc3c2CCNCC3)cc1
Active | 7.6 | 175 | > 10000 | 53.9 | > 10000 | 1.7 | 4 | 1.9 | 97 | 200 | 6980 | inactive | 416 | 6.1 | 98.4 | Fc1ccc(-c2n[nH]c3c2CCNCC3)cc1

SMILES | Activity [1] | Ratio Ki [2] | Ki [3] [nM] | Ki [4] [nM] | Emax [5] [%] | Ki [6] [nM] | Ratio Ki [7] | Ratio Ki [8] | Ratio Ki [9] | Ki [10] [nM] | Ki [11] [nM] | IC50 [12] [nM] | inhibition [13] | Ki [14] [nM] | Ratio Ki [15] | Imax [16] [%]
Clc1ccc(-c2n[nH]c3c2CCNCC3)cc1 | Active | 45.5 | 187 | > 10000 | 62.8 | > 10000 | 6.2 | 8.3 | 26.6 | 100 | 799 | 7790 | inactive | 248 | 70.5 | 94.8
